Assay [1] has as its system Leishmania amazonensis. Description: Inhibition of sterol biosynthesis in Leishmania mexicana amazonensis promastigotes assessed as reduction in endogenous episterol level at 10 uM after 96 hrs by gas-liquid chromatography. The assay is classed as functional. Further details: scale not given: the % may be the effect or the level left; call rule not given here. The gist of the method: (§1)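 L. mexicana promastigotes exposed to compound for 96 h. Total lipids extracted and neutral sterols separated from polar lipids by silicic acid column chromatography. Sterols analysed by TLC and by quantitative capillary gas-liquid chromatography with mass spectrometry. Composition expressed as mass % of free sterols, compared with untreated control.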

Assay [2] relates to Leishmania amazonensis. Description: Inhibition of sterol biosynthesis in Leishmania mexicana amazonensis promastigotes assessed as reduction in endogenous 5-dehydro episterol level at 3 uM after 96 hrs by gas-liquid chromatography. Further details: scale not given: the % may be the effect or the level left. Type of assay: functional. The gist of the method: as §1
A further assay concerns Plasmodium falciparum. Description: Antiplasmodial activity after 48 hrs against chloroquine and pyrimethamine-resistant Plasmodium falciparum K1 in human erythrocytes by [3H]hypoxanthine uptake. The assay is classed as functional, organism-based. A digest of the protocol:
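P. falciparum K1 in human red cells in RPMI 1640 with 5% Albumax, exposed to serial drug dilutions. Incubated 48 h at 37°C under reduced oxygen, then 0.5 μCi [³H]hypoxanthine per well for 24 h more. Cells harvested onto glass-fibre filters and counted by scintillation. Result expressed as % of untreated control, with IC50 from sigmoidal curve. Duplicate, plus an independent repeat for actives.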

Assay [3] deals with T1, Squalene synthase (Homo sapiens, UniProt P37268).
T1 sequence (P37268 whole entry): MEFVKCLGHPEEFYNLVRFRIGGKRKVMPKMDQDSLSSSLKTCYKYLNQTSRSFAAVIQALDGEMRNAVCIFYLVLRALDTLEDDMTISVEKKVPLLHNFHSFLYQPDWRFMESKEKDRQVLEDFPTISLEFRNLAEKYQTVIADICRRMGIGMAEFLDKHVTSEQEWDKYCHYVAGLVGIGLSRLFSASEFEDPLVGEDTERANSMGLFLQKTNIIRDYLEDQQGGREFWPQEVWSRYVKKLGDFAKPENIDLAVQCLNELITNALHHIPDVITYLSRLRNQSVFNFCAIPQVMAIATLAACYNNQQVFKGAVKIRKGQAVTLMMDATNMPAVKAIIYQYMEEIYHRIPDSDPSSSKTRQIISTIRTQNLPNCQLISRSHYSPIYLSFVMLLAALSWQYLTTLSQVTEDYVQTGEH
Description: Inhibition of human recombinant squalene synthase expressed in Escherichia coli BL21(DE3 pLysS) by liquid scintillation counter. The gist of the method:
(§2)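 Human SQS in extracts of E. coli BL21(DE3 pLysS) carrying pHSS16, assayed under the same conditions as the L. major enzyme. Buffer: phosphate pH 7.4, MgCl2, CHAPS, Tween 80, DTT, BSA, and NADPH with a regenerating system. Substrate 0.5 μM radiolabelled farnesyl pyrophosphate. Squalene band radioactivity counted by scintillation.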

Assay [4] has as its system Leishmania amazonensis. Description: Inhibition of sterol biosynthesis in Leishmania mexicana amazonensis promastigotes assessed as reduction in exogenous cholesterol level at 10 uM after 96 hrs by gas-liquid chromatography. Type of assay: functional. Further details: scale not given: the % may be the effect or the level left. A digest of the protocol: as §1
Another assay deals with L6. Description: Cytotoxicity against rat L6 cells after 72 hrs by resazurin assay. The assay is classed as cell-based. Conditions: L6, 72 h. A digest of the protocol:
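L-6 cells seeded at 4 × 10⁴ cells/ml in RPMI 1640 with 10% FBS and 2 mM L-glutamine. After 24 h, medium replaced with serial drug dilution and incubated for 72 h at 37°C in 5% CO2. Resazurin added for 2–4 h, fluorescence read at ex 536/em 588 nm. IC50 from sigmoidal curve. Duplicate, with an independent repeat for actives.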

The test system of a further assay is Trypanosoma cruzi. Description: Antitrypanosomal activity against trypomastigotes of Trypanosoma cruzi Tulahuen C2C4 containing lacZ gene in rat L6 cells after 4 days by chlorophenol red-beta-D-galactopyranoside/Nonidet assay. Type of assay: functional, organism-based. Conditions: Tulahuen C2C4, L6, 96 h. The gist of the method:
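L-6 rat myoblasts seeded at 2,000 cells/well in RPMI 1640 with 10% FBS and 2 mM L-glutamine. After 24 h, 5,000 T. cruzi Tulahuen C2C4 lacZ trypomastigotes added with serial drug dilution. Incubated at 37°C in 5% CO2 for 4 days. CPRG/Nonidet substrate added and colour read at 540 nm after 2–4 h. IC50 from sigmoidal curve. Duplicate determinations.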

Assay [5] has as its system Leishmania amazonensis. Description: Inhibition of sterol biosynthesis in Leishmania mexicana amazonensis promastigotes assessed as reduction in endogenous episterol level at 3 uM after 96 hrs by gas-liquid chromatography. Type of assay: functional. Details: scale not given: the % may be the effect or the level left. The gist of the method: as §1
Assay [6] deals with T2, Farnesyltransferase, putative (Leishmania major, UniProt Q4Q5W4).
T2 sequence (Q4Q5W4 whole entry): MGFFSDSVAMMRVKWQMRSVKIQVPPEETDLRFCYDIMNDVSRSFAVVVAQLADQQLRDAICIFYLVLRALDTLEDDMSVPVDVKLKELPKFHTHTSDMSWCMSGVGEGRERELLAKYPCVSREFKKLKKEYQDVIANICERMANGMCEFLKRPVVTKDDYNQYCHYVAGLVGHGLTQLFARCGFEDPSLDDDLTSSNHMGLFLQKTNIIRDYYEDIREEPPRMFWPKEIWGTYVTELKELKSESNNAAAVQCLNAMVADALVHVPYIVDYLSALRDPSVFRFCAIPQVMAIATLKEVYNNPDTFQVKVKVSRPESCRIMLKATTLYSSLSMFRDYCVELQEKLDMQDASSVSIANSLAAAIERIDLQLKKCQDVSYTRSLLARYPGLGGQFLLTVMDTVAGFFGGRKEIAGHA
Description: Inhibition of Leishmania major recombinant squalene synthase expressed in Escherichia coli by liquid scintillation counter. The gist of the method: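 Soluble E. coli extract expressing L. major SQS truncated by 16 N-terminal and 40 C-terminal residues. Buffer: 50 mM phosphate pH 7.4, 20 mM MgCl2, 5 mM CHAPS, 1% Tween 80, 10 mM DTT, BSA, 0.25 mM NADPH, and a glucose-6-phosphate/G6PDH regenerating system. Substrate 0.5 μM radiolabelled farnesyl pyrophosphate. Squalene band counted by scintillation. IC50 from hyperbolic plot of five concentrations in duplicate, usually run twice.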

The subject of assay [7] is Leishmania amazonensis. Description: Inhibition of sterol biosynthesis in Leishmania mexicana amazonensis promastigotes assessed as reduction in exogenous cholesterol level at 3 uM after 96 hrs by gas-liquid chromatography. The assay is classed as functional. Further details: scale not given: the % may be the effect or the level left. A digest of the protocol:
as §1

For assay [8], the system named is Leishmania amazonensis. Description: Inhibition of sterol biosynthesis in Leishmania mexicana amazonensis promastigotes assessed as reduction in endogenous 5-dehydro episterol level at 10 uM after 96 hrs by gas-liquid chromatography. Type of assay: functional. Further details: scale not given: the % may be the effect or the level left. A digest of the protocol:
as §1

The test system of another assay is Leishmania donovani. Description: Antileishmanial activity against Leishmania donovani MHOM/ET/67/L82 axenic amastigotes after 72 hrs by resazurin assay. The assay is classed as functional, organism-based. Conditions: MHOM/ET/67/L82, 72 h. A digest of the protocol:
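L. donovani MHOM/ET/67/L82 amastigotes grown axenically at 37°C in synthetic minimal medium at pH 5.4 with 10% heat-inactivated FBS under 5% CO2. 1 × 10⁵ amastigotes per well with seven threefold dilutions, 30 to 0.041 μg/ml. After 72 h, resazurin added for 2–4 h more. Fluorescence read at ex 536/em 588 nm. IC50 taken from sigmoidal curve. Run in duplicate, with an independent repeat for actives.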

Assay [9] deals with Trypanosoma brucei rhodesiense. Description: Trypanocidal activity against Trypanosoma brucei rhodesiense STIB 900 bloodstream form after 72 hrs by resazurin assay. Type of assay: functional, organism-based. The settings on record: STIB 900, 72 h. The gist of the method:
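T. b. rhodesiense STIB 900 bloodstream forms in MEM with 2-mercaptoethanol and 15% heat-inactivated horse serum, with serial drug dilutions. Incubated 72 h at 37°C in 5% CO2. Resazurin added for 2–4 h more, fluorescence read at ex 536/em 588 nm. IC50 from sigmoidal curve. Duplicate, with an independent repeat for actives.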

Assay [10] deals with Leishmania amazonensis. Description: Antileishmanial activity against Leishmania mexicana amazonensis promastigotes by trypan blue exclusion method. Type of assay: functional, organism-based. A digest of the protocol: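 L. mexicana amazonensis promastigotes cultured in liver infusion-tryptose medium with lactalbumin and 10% FCS at 26°C, unagitated. Cultures started at 2 × 10⁶ cells/ml and drug added at 0.5–1 × 10⁷ cells/ml. Density counted by electronic particle counter and hemocytometer. Viability by trypan blue exclusion. Triplicate growth experiments.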

Assay [11] deals with Leishmania amazonensis. Description: Inhibition of sterol biosynthesis in Leishmania mexicana amazonensis promastigotes assessed as reduction in endogenous 5-dehydro episterol level at 0.1 uM after 96 hrs by gas-liquid chromatography. Type of assay: functional. Further details: scale not given: the % may be the effect or the level left. A digest of the protocol: as §1
In assay [12] the target is T1, Squalene synthase. Description: Inhibition of human recombinant squalene synthase expressed in Escherichia coli BL21(DE3 pLysS) up to 1 uM by liquid scintillation counter. A digest of the protocol: as §2
Assay [13] deals with Leishmania amazonensis. Description: Inhibition of sterol biosynthesis in Leishmania mexicana amazonensis promastigotes assessed as reduction in endogenous episterol level at 0.1 uM after 96 hrs by gas-liquid chromatography. The assay is classed as functional. Further details: scale not given: the % may be the effect or the level left. A digest of the protocol: as §1
Assay [14] deals with Leishmania amazonensis. Description: Inhibition of sterol biosynthesis in Leishmania mexicana amazonensis promastigotes assessed as reduction in endogenous 5-dehydro episterol level at 0.3 uM after 96 hrs by gas-liquid chromatography. Type of assay: functional. Further details: scale not given: the % may be the effect or the level left. A digest of the protocol:
(§3)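 Promastigotes grown in liver infusion-tryptose medium with lactalbumin and 10% fetal calf serum at 26°C, static; drug added at 0.5 × 10⁷ to 1 × 10⁷ cells/ml and cells exposed for 96 h. Total lipids extracted; neutral lipids separated from polar lipids by silicic acid column chromatography; free sterols quantified by capillary gas-liquid chromatography and mass spectrometry as mass % of total sterols.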

For assay [15], the system named is Leishmania amazonensis. Description: Inhibition of sterol biosynthesis in Leishmania mexicana amazonensis promastigotes assessed as reduction in endogenous episterol level at 0.3 uM after 96 hrs by gas-liquid chromatography. Type of assay: functional. Details: scale not given: the % may be the effect or the level left. A digest of the protocol: as §3
For assay [16], the system named is Leishmania amazonensis. Description: Inhibition of sterol biosynthesis in Leishmania mexicana amazonensis promastigotes assessed as reduction in exogenous cholesterol level at 0.3 uM after 96 hrs by gas-liquid chromatography. Type of assay: functional. Details: scale not given: the % may be the effect or the level left. The gist of the method: as §3
Assay [17] relates to Leishmania amazonensis. Description: Inhibition of sterol biosynthesis in Leishmania mexicana amazonensis promastigotes assessed as reduction in exogenous cholesterol level at 0.1 uM after 96 hrs by gas-liquid chromatography. Type of assay: functional. Details: scale not given: the % may be the effect or the level left. The gist of the method: as §1

Here are results for 3 molecules from ChEMBL document CHEMBL1137637, “Quinuclidine derivatives as potential antiparasitics” (Antimicrob Agents Chemother, 2007).

SMILES strings stand for the structures. ≈ marks a conversion by molar mass, not a printed value. A value given as a limit tells only on which side of the number the result lay.

Take `CCOC(=O)Cc1ccc(C#CC2(O)CN3CCC2CC3)cc1` (configuration not stated): the Activity in the assay on Leishmania amazonensis [1] stood at 18.8%; with Leishmania amazonensis [2], 48.6%; in the assay on Leishmania amazonensis [4], 62.3%; in the assay on Leishmania amazonensis [5], 23%; in the assay on Leishmania amazonensis [7], 28.4%; with Leishmania amazonensis [8], 18.9%. The IC50 with Plasmodium falciparum was 10 µM; on Squalene synthase [3], 0.66 µM; in the assay with L6, over 287 µM; in the assay on Trypanosoma cruzi, 25.6 µM; in [6], 0.97 µM; in the assay with Leishmania donovani, 17.3 µM. In addition, the IC50 in [9] was 258 µM. Inhibition of growth against Leishmania amazonensis [10] (MIC) required 10 µM (≈ 3.13 µg/mL).
With `C(=C1/CN2CCC1CC2)/c1ccc(-c2ccccc2)cc1`, the IC50 in the assay with Plasmodium falciparum was 3.1 µM; in the assay with L6, 13.4 µM; in the assay with Trypanosoma cruzi, 1.8 µM; on Squalene synthase [12], “Not Active”; in assay [6] it was over 1 µM; with Leishmania donovani, 41.3 µM. This molecule also registered an IC50 in [9] of 0.7 µM. For the same molecule, the Activity in the assay with Leishmania amazonensis [11] came out at 26.4%; in the assay on Leishmania amazonensis [13], 42.2%; in the assay with Leishmania amazonensis [14] it was 18.1%; in the assay on Leishmania amazonensis [15], 33.3%; in the assay on Leishmania amazonensis [16], 36.7%; with Leishmania amazonensis [17] it was 31.4%. In the assay on Leishmania amazonensis [10], inhibition of growth (MIC) required 0.3 µM (≈ 0.0826 µg/mL).
Regarding `C1=C(c2ccc(OCc3ccccc3)cc2)C2CCN1CC2`, the IC50 came out at 4.8 µM with Plasmodium falciparum; 0.25 µM at Squalene synthase [3]; 47.2 µM in the assay on L6; 3.1 µM in the assay on Trypanosoma cruzi; 0.1 µM in assay [6]; 1.1 µM in the assay on Leishmania donovani. Further, in assay [9], the IC50 came out at 1.1 µM. The Activity in the assay on Leishmania amazonensis [11] worked out at 53%; with Leishmania amazonensis [13] it was 15.4%; in the assay with Leishmania amazonensis [14] it was 24.2%; in the assay on Leishmania amazonensis [15] it was 22.9%; in the assay on Leishmania amazonensis [16] it was 52.9%; in the assay with Leishmania amazonensis [17], 31.6%. In the assay with Leishmania amazonensis [10], it took 0.3 µM (≈ 0.0874 µg/mL) to inhibit growth (MIC).
